Assay results published in ChEMBL document CHEMBL5034006, “Lead Optimization of 3,5-Disubstituted-7-Azaindoles for the Treatment of Human African Trypanosomiasis” (J Med Chem, 2021).

Test: Permeability in human Caco2 cells
Assay type: ADME, cell-based
Conditions: caco-2

Row | SMILES | permeability
1 | N#Cc1cccc(-c2c[nH]c3ncc(-c4cnn(C5CCNCC5)c4)cc23)c1 | Permeable

Test: Half life in mouse liver microsomes
Assay type: ADME, Microsome
Conditions: not given

Row | SMILES | t1/2 [h]
2 | N#Cc1cccc(-c2c[nH]c3ncc(-c4cnn(C5CCNCC5)c4)cc23)c1 | 0.567

Test: Cmax in Balb/c mouse at 10 mg/kg, ip measured after 1 hr by LC-MS/MS analysis
Assay type: ADME, organism-based
Design: route intraperitoneal, dose 10 mg/kg, time 1 hrs
Conditions: in vivo
Procedure, shortened: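 BALB/c mice (n=3) received a single 10 mg/kg intraperitoneal dose. Retro-orbital blood samples were taken at 0.083, 0.25, 0.5, 1, 2, 4, 8 and 24 h post-dose, and plasma levels were quantified by LC-MS-MS. Cmax is the mean of the three animals, read from the plasma concentration–time profile.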

Row | SMILES | Cmax [ng/mL]
3 | N#Cc1cccc(-c2c[nH]c3ncc(-c4cnn(C5CCNCC5)c4)cc23)c1 | 4413.3

Test: Intrinsic clearance in human liver microsomes assessed per mg protein by LC-MS/MS analysis
Assay type: ADME, Microsome
Conditions: not given

Row | SMILES | CLint [µL/min/mg]
4 | Cn1cc(-c2cnc3[nH]cc(-c4cccc(C#N)c4)c3c2)cn1 | 190
5 | Cn1cc(-c2cnc3[nH]cc(-c4cccc(F)c4)c3c2)cn1 | 110
6 | N#Cc1cccc(-c2c[nH]c3ncc(N4CCCCC4)cc23)c1 | 300
7 | Cn1cc(-c2cnc3[nH]cc(-c4ccc5[nH]ccc5c4)c3c2)cn1 | 300
8 | Cn1cc(-c2cnc3[nH]cc(C4CCN(C(=O)OC(C)(C)C)C4)c3c2)cn1 (configuration not stated) | 180
9 | Cc1ccc(S(=O)(=O)n2cc(-c3cccc(C#N)c3)c3cc(-c4cnn(C)c4)cnc32)cc1 | 15
10 | Cn1cc(-c2cnc3[nH]cc(-c4cncc(C#N)c4)c3c2)cn1 | 150
11 | N#Cc1cccc(-c2c[nH]c3ncc(-c4cn[nH]c4)cc23)c1 | 290
12 | Cn1cc(-c2ccc3[nH]cc(-c4cccc(C#N)c4)c3c2)cn1 | 190
13 | COc1cccc(-c2c[nH]c3ncc(-c4cnn(C)c4)cc23)c1 | > 300
14 | Cn1cc(-c2cnc3[nH]cc(C4CCCNC4)c3c2)cn1 (configuration not stated) | < 3
15 | Cn1cc(-c2cnc3[nH]cc(-c4ccc(F)c(C#N)c4)c3c2)cn1 | 64
16 | Cc1nn(C)c(C)c1-c1cnc2[nH]cc(-c3cccc(C#N)c3)c2c1 | 300
17 | Cn1cc(-c2cnc3[nH]cc(-c4cc(F)cc(C#N)c4)c3c2)cn1 | 91
18 | Cn1cc(-c2cnc3[nH]cc(-c4ccc5nonc5c4)c3c2)cn1 | 88
19 | Cn1cc(-c2cnc3[nH]cc(C4CCNC4)c3c2)cn1 (configuration not stated) | < 3
20 | CN1CCC(n2cc(-c3cnc4[nH]cc(-c5cccc(C#N)c5)c4c3)cn2)CC1 | 17
21 | Cn1cc(-c2cnc3[nH]cc(-c4ccc(C(=O)O)cc4)c3c2)cn1 | < 3
22 | CC(C)(C)OC(=O)N1CCN(c2cnc3[nH]cc(-c4cccc(C#N)c4)c3c2)CC1 | 94
23 | CS(=O)(=O)c1ccc(-c2cnc3[nH]cc(-c4cccc(C#N)c4)c3c2)cc1 | 30

Row | SMILES | CLint [µL/min/mg]
24 | CN1CCCN(c2cnc3[nH]cc(-c4cccc(C#N)c4)c3c2)CC1 | 82
25 | Cn1cc(-c2cnc3[nH]cc(-c4ccc(F)c(F)c4)c3c2)cn1 | 90
26 | Cn1cc(-c2cnc3[nH]cc(-c4ccc(F)cc4)c3c2)cn1 | 130
27 | CC(C)(C)OC(=O)N1CCC(n2cc(-c3cnc4[nH]cc(-c5cccc(C#N)c5)c4c3)cn2)CC1 | 91
28 | Cc1ccc(-c2c[nH]c3ncc(-c4cnn(C)c4)cc23)cc1 | 130
29 | N#Cc1cccc(-c2c[nH]c3ncc(-c4cnn(C5CCOCC5)c4)cc23)c1 | 46
30 | Cn1cc(-c2cnc3[nH]cc(-c4ccc(Cl)c(Cl)c4)c3c2)cn1 | 51
31 | Cn1cc(-c2cnc3[nH]cc(-c4ccccc4)c3c2)cn1 | 200
32 | Cn1cc(-c2c[nH]c3ncc(-c4cccc(C#N)c4)cc23)cn1 | 300
33 | Cn1cc(-c2cnc3[nH]cc(-c4ccnc(C#N)c4)c3c2)cn1 | 190
34 | Cn1cc(-c2cnc3[nH]cc(-c4ccc(O)cc4)c3c2)cn1 | 50
35 | CS(=O)(=O)c1ccc(Nc2cnc3[nH]cc(-c4cccc(C#N)c4)c3c2)cc1 | 33
36 | Cn1cc(-c2cnc3occ(-c4cccc(C#N)c4)c3c2)cn1 | 130
37 | Cn1cc(-c2cnc3[nH]cc(-c4ccccc4C#N)c3c2)cn1 | 200
38 | N#Cc1cccc(-c2c[nH]c3ncc(-c4cncnc4)cc23)c1 | 31
39 | Cn1cc(-c2cnc3[nH]cc(-c4cccc([N+](=O)[O-])c4)c3c2)cn1 | 14
40 | Cn1cc(-c2cnc3[nH]cc(-c4cccnc4)c3c2)cn1 | 90
41 | N#Cc1cccc(-c2c[nH]c3ncc(-c4ccncc4)cc23)c1 | 160
42 | Cn1cc(-c2cnc3[nH]ccc3c2)cn1 | > 300
43 | Cn1cc(-c2cnc3[nH]cc(-c4ccc(C#N)cc4)c3c2)cn1 | 51

Row | SMILES | CLint [µL/min/mg]
44 | CN1CCN(c2cnc3[nH]cc(-c4cccc(C#N)c4)c3c2)CC1 | 44
45 | Cc1c(-c2cnn(C)c2)cnc2[nH]cc(-c3cccc(C#N)c3)c12 | 210
46 | Cn1cc(-c2cnc3[nH]cc(C4CCNCC4)c3c2)cn1 | 3
47 | Cc1nn(C)cc1-c1cnc2[nH]cc(-c3cccc(C#N)c3)c2c1 | 250
48 | N#Cc1cccc(-c2n[nH]c3ncc(-c4cnn(C5CCOCC5)c4)cc23)c1 | 42
49 | Cn1cc(-c2cnc3[nH]cc(-c4ccc(Cl)cc4)c3c2)cn1 | 57
50 | c1cc(-c2c[nH]c3ncc(-c4cnn(C5CCOCC5)c4)cc23)ccn1 | 29
51 | Cn1cc(-c2cnc3[nH]cc(-c4ccc(C(N)=O)cc4)c3c2)cn1 | 14
52 | CS(=O)(=O)N1CCN(c2cnc3[nH]cc(-c4cccc(C#N)c4)c3c2)CC1 | 32
53 | Cn1cc(-c2cnc3[nH]cc(C4CCN(C(=O)OC(C)(C)C)CC4)c3c2)cn1 | 300
54 | Cn1cc(Nc2cnc3[nH]cc(-c4cccc(C#N)c4)c3c2)cn1 | 15
55 | Cn1cc(-c2cnc3[nH]cc(-c4ccncc4)c3c2)cn1 | 39
56 | N#Cc1cccc(-c2c[nH]c3ncc(N4CCCC4)cc23)c1 | 50
57 | Cn1cc(-c2cnc3[nH]cc(-c4ccccc4F)c3c2)cn1 | 150
58 | c1nc2[nH]cc(C3CCCNC3)c2cc1-c1cnn(C2CCOCC2)c1 (configuration not stated) | < 3
59 | Cn1cc(-c2cnc3[nH]cc(-c4cccc(N)c4)c3c2)cn1 | 290
60 | Cn1cc(-c2cnc3[nH]cc(C4CCCN(C(=O)OC(C)(C)C)C4)c3c2)cn1 (configuration not stated) | > 300
61 | Cn1cc(-c2cnc3c(c2)c(-c2cccc(C#N)c2)cn3C)cn1 | 180
62 | COc1ccc(-c2c[nH]c3ncc(-c4cnn(C)c4)cc23)cc1 | 180
63 | N#Cc1cccc(-c2c[nH]c3ncc(-c4cnn(C5CCNCC5)c4)cc23)c1 | < 3

Test: Intrinsic clearance in rat hepatocytes assessed per million cells by LC-MS/MS analysis
Assay type: ADME, cell-based, Hepatocyte
Conditions: not given

Row | SMILES | CLH [µL/min]
64 | N#Cc1cccc(-c2c[nH]c3ncc(-c4cnn(C5CCNCC5)c4)cc23)c1 | 19

Test: Drug level in Balb/c mouse brain at 10 mg/kg, ip measured after 0.5 hrs by LC-MS/MS analysis
Assay type: ADME, organism-based
Conditions: in vivo, BLD = below limit of detection
Procedure, shortened: (§1)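 BALB/c mice, n=3, single 10 mg/kg intraperitoneal dose. Blood (50 μL) taken by retro-orbital bleed at 0.083, 0.25, 0.5, 1, 2, 4, 8 and 24 h post-dose. Plasma levels measured by LC-MS-MS. Brain and plasma levels from sparse sampling at 0.5 and 4 h; LLOQ 9.77 ng/mL.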

Row | SMILES | Drug uptake
65 | N#Cc1cccc(-c2c[nH]c3ncc(-c4cnn(C5CCNCC5)c4)cc23)c1 | Bld

Test: Tmax in Balb/c mouse at 10 mg/kg, ip by LC-MS/MS analysis
Assay type: ADME, organism-based
Conditions: in vivo
Procedure, shortened: as §1

Row | SMILES | Tmax [h]
66 | N#Cc1cccc(-c2c[nH]c3ncc(-c4cnn(C5CCNCC5)c4)cc23)c1 | 1

Test: Half life in mouse plasma
Assay type: ADME, cell-free
Conditions: not given

Row | SMILES | t1/2 [h]
67 | N#Cc1cccc(-c2c[nH]c3ncc(-c4cnn(C5CCNCC5)c4)cc23)c1 | > 2
